In PMC10099454 (ACS Omega, 2023):

Experiments:
[1] = read-out: IC50 broad anticancer activity; cited from earlier work
[2] = target: Topoisomerase II (Homo sapiens, UniProt P11388); experiment: Topo II inhibition assay; format: biochemical
[3] = tested on: A549; experiment: MTT cytotoxicity assay; format: cell-based; conditions: Homo sapiens, A549, 48 h, read-out: IC50 A549
Summary of the method: (§1)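 Human cancer (A549, MCF-7) and normal (MCF-10A, THLE2, WISH) lines cultured in RPMI-1640/DMEM with L-glutamine, 10% FBS and 1% penicillin-streptomycin at 37 °C, 5% CO2. […] MTT absorbance read at […]. IC50 taken from concentration-viability curves.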

[4] = tested on: MCF-7; experiment: MTT cytotoxicity assay; format: cell-based; conditions: Homo sapiens, MCF7, 48 h, read-out: IC50 MCF-7
Summary of the method: as §1

Sequence of Topoisomerase II (P11388 whole entry): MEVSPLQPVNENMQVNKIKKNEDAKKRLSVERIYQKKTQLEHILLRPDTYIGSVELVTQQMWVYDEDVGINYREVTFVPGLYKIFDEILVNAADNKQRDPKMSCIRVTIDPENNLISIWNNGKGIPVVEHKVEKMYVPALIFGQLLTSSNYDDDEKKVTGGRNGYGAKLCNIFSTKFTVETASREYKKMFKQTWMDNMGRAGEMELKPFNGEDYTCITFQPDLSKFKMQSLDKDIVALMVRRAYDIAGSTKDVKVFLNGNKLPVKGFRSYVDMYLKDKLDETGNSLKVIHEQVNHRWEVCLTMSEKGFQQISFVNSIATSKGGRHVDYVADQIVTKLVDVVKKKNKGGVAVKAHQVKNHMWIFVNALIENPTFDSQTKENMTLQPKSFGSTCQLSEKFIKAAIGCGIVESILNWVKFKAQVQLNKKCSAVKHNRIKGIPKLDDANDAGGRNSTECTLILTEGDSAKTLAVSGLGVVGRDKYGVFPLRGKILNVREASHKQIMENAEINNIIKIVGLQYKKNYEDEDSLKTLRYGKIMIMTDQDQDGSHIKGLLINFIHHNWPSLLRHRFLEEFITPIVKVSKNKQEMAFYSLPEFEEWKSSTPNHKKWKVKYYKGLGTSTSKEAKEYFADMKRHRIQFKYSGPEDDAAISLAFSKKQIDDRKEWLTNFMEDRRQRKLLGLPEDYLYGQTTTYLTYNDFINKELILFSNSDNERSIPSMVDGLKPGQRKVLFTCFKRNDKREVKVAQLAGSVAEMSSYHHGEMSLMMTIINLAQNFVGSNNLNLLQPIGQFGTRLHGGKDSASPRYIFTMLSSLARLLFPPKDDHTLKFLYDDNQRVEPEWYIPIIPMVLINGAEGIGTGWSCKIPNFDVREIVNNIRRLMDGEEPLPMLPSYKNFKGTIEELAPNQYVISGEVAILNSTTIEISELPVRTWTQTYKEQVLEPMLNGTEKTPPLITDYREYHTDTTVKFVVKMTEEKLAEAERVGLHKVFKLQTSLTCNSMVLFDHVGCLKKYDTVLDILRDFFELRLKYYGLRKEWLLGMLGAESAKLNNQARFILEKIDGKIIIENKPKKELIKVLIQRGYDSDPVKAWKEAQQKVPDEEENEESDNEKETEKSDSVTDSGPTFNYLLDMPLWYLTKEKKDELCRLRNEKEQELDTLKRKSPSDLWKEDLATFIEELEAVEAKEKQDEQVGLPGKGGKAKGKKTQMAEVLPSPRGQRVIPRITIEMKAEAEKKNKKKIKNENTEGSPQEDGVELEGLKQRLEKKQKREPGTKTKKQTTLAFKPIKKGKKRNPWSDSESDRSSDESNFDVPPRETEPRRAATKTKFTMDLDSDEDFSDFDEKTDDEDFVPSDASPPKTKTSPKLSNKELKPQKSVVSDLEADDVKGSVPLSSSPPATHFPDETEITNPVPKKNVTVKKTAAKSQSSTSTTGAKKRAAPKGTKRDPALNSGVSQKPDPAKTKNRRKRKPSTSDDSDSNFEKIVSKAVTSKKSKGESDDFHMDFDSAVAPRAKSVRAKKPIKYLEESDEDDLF

Row | SMILES | IC50 [1] | IC50 [2] | IC50 [3] | IC50 [4]
1 | CCN1C(=O)C(=Cc2ccccc2)SC1=S [BTR-1, 5-Benzylidene-3-ethyl rhodanine] | < 10 µM |  |  | 
2 | CC(=O)OC[C@H]1O[C@@H](N2C(=O)/C(=C/c3ccccc3)SC2=S)[C@H](OC(C)=O)[C@@H](OC(C)=O)[C@@H]1OC(C)=O [Compound 11a, 5-((Z)-Benzylidene)-3-(2′,3′,4′,6′-tetra-O-acetyl-β-D-glucopyranosyl)-2-thioxo-4-thiazolidinone] |  | 7.6 ± 0.24 µM | 9.8 ± 0.11 µM | 3.7 ± 0.13 µM
